Assay results as given in ChEMBL document CHEMBL4334435, “A focused structure-activity relationship study of psoralen-based immunoproteasome inhibitors” (Medchemcomm, 2019).
Calls of active or inactive are those of the source. The rule behind the calls is not given here.

Legend:
[1] = biological target: T1, Proteasome subunit beta type-9 (Homo sapiens) (UniProt P28065); test: Inhibition of human immunoproteasome beta 1i subunit at 10 uM using Ac-PAL-AMC as substrate preincubated for 30 mins followed by substrate addition measured for 120 mins by fluorescence based assay
T1 sequence (whole entry): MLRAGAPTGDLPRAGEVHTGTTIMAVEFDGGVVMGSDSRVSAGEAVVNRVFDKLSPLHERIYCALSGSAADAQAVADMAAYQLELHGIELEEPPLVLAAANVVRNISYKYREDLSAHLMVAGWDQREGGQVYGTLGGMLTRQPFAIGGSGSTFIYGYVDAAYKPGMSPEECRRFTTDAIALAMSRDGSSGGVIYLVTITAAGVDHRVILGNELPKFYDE
How it was run: (§1)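 Purified human immunoproteasome or constitutive proteasome subunit activities measured with fluorogenic substrates in presence of 10 μM compound; reported as residual activity.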

[2] = biological target: T2, Proteasome Macropain subunit MB1 (Homo sapiens, UniProt P28074); test: Inhibition of human constitutive proteasome beta 5 subunit using Suc-LLVY-AMC as substrate preincubated for 30 mins followed by substrate addition measured for 120 mins by fluorescence based assay
T2 sequence (P28074 whole entry): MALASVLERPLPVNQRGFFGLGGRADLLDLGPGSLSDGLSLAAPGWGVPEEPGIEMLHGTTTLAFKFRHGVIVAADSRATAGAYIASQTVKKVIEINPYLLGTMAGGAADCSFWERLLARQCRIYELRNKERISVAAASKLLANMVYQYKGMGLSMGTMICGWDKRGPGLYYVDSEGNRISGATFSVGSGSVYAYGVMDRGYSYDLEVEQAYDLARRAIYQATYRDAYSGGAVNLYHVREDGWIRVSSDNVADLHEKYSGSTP

[3] = biological target: T3, Proteasome subunit beta type-8 (Homo sapiens, UniProt P28062); test: Inhibition of 20S immunoproteasome beta 5 chymotrypsin-like activity in human THP-1 cell lysates using Suc-LLVY-AMC as substrate preincubated for 30 mins followed by substrate addition and measured for 90 mins by fluorescence based assay; assay type: subcellular, Lysate
T3 sequence (P28062 whole entry): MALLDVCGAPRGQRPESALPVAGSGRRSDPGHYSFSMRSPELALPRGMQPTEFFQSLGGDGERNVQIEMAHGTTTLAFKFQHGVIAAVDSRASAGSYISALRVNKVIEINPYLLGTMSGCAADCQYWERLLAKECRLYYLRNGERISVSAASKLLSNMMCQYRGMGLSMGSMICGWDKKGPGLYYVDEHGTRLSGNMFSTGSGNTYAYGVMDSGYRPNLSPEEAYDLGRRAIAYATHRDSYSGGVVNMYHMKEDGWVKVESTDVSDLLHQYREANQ
How it was run: (§2)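 Compounds incubated with cell lysates (HeLa: predominantly constitutive proteasome; THP-1: high immunoproteasome) and beta5 activity read with fluorogenic Suc-LLVY-AMC; IC50 determined.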

PBMC [4] = test: Inhibition of LPS-induced IL-10 secretion in human PBMC at 10 uM preincubated for 1 hr followed by LPS addition and measured after 24 hrs by cytometric bead array-based FACS analysis; assay type: functional, cell-based
[5] = biological target: T4, Proteasome subunit beta type-8 (Homo sapiens) (UniProt P28062); test: Inhibition of 26S immunoproteasome beta 5 chymotrypsin-like activity in human HeLa intact cells using […] as substrate after 2 hrs by luciferase based assay; assay type: cell-based
T4 sequence (whole entry): T3 sequence (P28062 whole entry)

PBMC [6] = test: Inhibition of LPS-induced IL-8 production in human PBMC at 10 uM preincubated for 1 hr followed by LPS addition and measured after 24 hrs by cytometric bead array-based FACS analysis; assay type: functional, cell-based
[7] = biological target: T2, Proteasome Macropain subunit MB1; test: Inhibition of human constitutive proteasome beta 5 subunit at 10 uM using Suc-LLVY-AMC as substrate preincubated for 30 mins followed by substrate addition measured for 120 mins by fluorescence based assay; settings: 2 h; how it was run: as §1
PBMC [8] = test: Inhibition of LPS-induced IL-6 secretion in human PBMC at 10 uM preincubated for 1 hr followed by LPS addition and measured after 24 hrs by cytometric bead array-based FACS analysis; assay type: functional, cell-based
[9] = biological target: T3, Proteasome subunit beta type-8; test: Inhibition of human immunoproteasome beta 5i subunit using Suc-LLVY-AMC as substrate preincubated for 30 mins followed by substrate addition and measured for 120 mins by fluorescence based assay
[10] = biological target: T5, Proteasome subunit beta type-10 (Homo sapiens) (UniProt P40306); test: Inhibition of human immunoproteasome beta 2i subunit at 10 uM using Boc-LRR-AMC as substrate preincubated for 30 mins followed by substrate addition measured for 120 mins by fluorescence based assay; how it was run: as §1
T5 sequence (whole entry): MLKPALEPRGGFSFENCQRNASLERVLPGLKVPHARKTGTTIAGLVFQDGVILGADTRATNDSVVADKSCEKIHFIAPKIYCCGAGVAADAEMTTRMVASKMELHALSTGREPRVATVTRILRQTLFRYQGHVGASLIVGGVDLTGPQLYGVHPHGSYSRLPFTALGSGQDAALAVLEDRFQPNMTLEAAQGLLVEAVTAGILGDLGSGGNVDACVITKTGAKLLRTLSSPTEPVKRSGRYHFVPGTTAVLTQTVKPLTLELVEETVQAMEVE

[11] = biological target: T4, Proteasome subunit beta type-8 (Homo sapiens); test: Inhibition of 20S immunoproteasome beta 5 chymotrypsin-like activity in human HeLa cell lysates using Suc-LLVY-AMC as substrate preincubated for 30 mins followed by substrate addition and measured for 90 mins by fluorescence based assay; assay type: subcellular; settings: Lysate; how it was run: as §2
[12] = biological target: T6, Proteasome subunit beta type-9 (Homo sapiens, UniProt P28065); test: Inhibition of human immunoproteasome beta 1i subunit using Ac-PAL-AMC as substrate preincubated for 30 mins followed by substrate addition measured for 120 mins by fluorescence based assay
T6 sequence (P28065 whole entry): T1 sequence (whole entry)

PBMC [13] = test: Inhibition of LPS-induced IL-12p70 production in human PBMC at 10 uM preincubated for 1 hr followed by LPS addition and measured after 24 hrs by cytometric bead array-based FACS analysis; assay type: functional, cell-based
[14] = biological target: T4, Proteasome subunit beta type-8 (Homo sapiens); test: Inhibition of 26S immunoproteasome beta 5 chymotrypsin-like activity in human THP-1 intact cells using […] as substrate after 2 hrs by luciferase based assay; assay type: cell-based
PBMC [15] = test: Inhibition of LPS-induced TNFalpha production in human PBMC at 10 uM preincubated for 1 hr followed by LPS addition and measured after 24 hrs by cytometric bead array-based FACS analysis; assay type: functional, cell-based
[16] = biological target: T4, Proteasome subunit beta type-8 (Homo sapiens); test: Time-dependent inhibition of human immunoproteasome beta 5i subunit assessed as increase in IC50 value using Suc-LLVY-AMC as substrate co-incubated with substrate without preincubation by fluorescence based analysis relative to 30 mins preincubated compound-treated control
How it was run: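 IC50 against immunoproteasome beta5i (Suc-LLVY-AMC) determined without pre-incubating compound with enzyme before substrate addition, compared against pre-incubated assay.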

[17] = biological target: T7, Proteasome subunit beta type-10 (Homo sapiens, UniProt P40306); test: Inhibition of human immunoproteasome beta 2i subunit using Boc-LRR-AMC as substrate preincubated for 30 mins followed by substrate addition measured for 120 mins by fluorescence based assay
T7 sequence (P40306 whole entry): T5 sequence (whole entry)

PBMC [18] = test: Inhibition of LPS-induced IL-1beta production in human PBMC at 10 uM preincubated for 1 hr followed by LPS addition and measured after 24 hrs by cytometric bead array-based FACS analysis; assay type: functional, cell-based
[19] = biological target: T4, Proteasome subunit beta type-8 (Homo sapiens); test: Inhibition of human immunoproteasome beta 5i subunit using Suc-LLVY-AMC as substrate assessed as residual activity at 10 uM preincubated for 30 mins followed by substrate addition measured for 120 mins by fluorescence based assay relative to control; how it was run: as §1
[20] = biological target: T4, Proteasome subunit beta type-8 (Homo sapiens); test: Irreversible inhibition of human immunoproteasome beta 5i subunit assessed as recovery of enzyme activity at 1060 nM using Suc-LLVY-AMC as substrate preincubated for 30 mins followed by 100-fold diluted substrate addition by rapid dilution assay relative to control; set-up: scale not given: the % may be the effect or the level left
Homo sapiens = species on record: Homo sapiens; test: Selectivity ratio of IC50 for human constitutive proteasome beta 5 subunit to IC50 for human immunoproteasome beta 5i subunit

| inhibition [1] | IC50 [2] | inhibition (INH) [7] | IC50 [9] [nM] | inhibition [10] | IC50 [12] | IC50 [17] | SMILES | further results |
| --- | --- | --- | --- | --- | --- | --- | --- | --- |
| inactive | Nd(Insoluble) | Not Active | 174 | inactive | Nd(Insoluble) | Nd(Insoluble) | CCc1ccc(-c2coc3cc4oc(=O)c(-c5nsc(=O)o5)c(C)c4cc23)cc1 | IC50 [3]: 1530 nM; inhibition (PBMC [4]): Active; inhibition [5]: inactive; inhibition (PBMC [6]): inactive; inhibition (PBMC [8]): Active; inhibition [11]: Active; inhibition (PBMC [13]): inactive; inhibition [14]: inactive; inhibition (PBMC [15]): inactive; inhibition [16]: Active; inhibition (PBMC [18]): inactive |
| inactive | Nd(Insoluble) | Not Active | 264 | inactive | Nd(Insoluble) | Nd(Insoluble) | Cc1c(-c2nsc(=O)o2)c(=O)oc2cc3occ(C4CCCC4)c3cc12 |  |
| inactive | Nd(Insoluble) | Not Active | 227 | inactive | Nd(Insoluble) | Nd(Insoluble) | COc1ccccc1-c1coc2cc3oc(=O)c(-c4nsc(=O)o4)c(C)c3cc12 |  |
|  |  |  |  |  |  |  | Cc1c(CCC(=O)NCC#N)c(=O)oc2cc3occ(C4CCCCC4)c3cc12 | Activity [19]: 102% |
| inactive | Nd(Insoluble) | Not Active | 433 | inactive | Nd(Insoluble) | Nd(Insoluble) | Cc1c(-c2nsc(=O)o2)c(=O)oc2cc3occ(C4CCC4)c3cc12 |  |
|  |  |  |  |  |  |  | Cc1c(CC(=O)NCC#N)c(=O)oc2cc3occ(C4CCCCC4)c3cc12 | Activity [19]: 99% |
| inactive | Nd(Insoluble) | Not Active | 106 | inactive | Nd(Insoluble) | Nd(Insoluble) | Cc1c(-c2nsc(=O)o2)c(=O)oc2cc3occ(C4CCCCC4)c3cc12 | IC50 [3]: 1010 nM; inhibition (PBMC [4]): Active; inhibition [5]: inactive; inhibition (PBMC [6]): inactive; Activity [20]: 22%; inhibition (PBMC [8]): Active; inhibition [11]: Active; inhibition (PBMC [13]): inactive; inhibition [14]: inactive; inhibition (PBMC [15]): inactive; inhibition [16]: Active; inhibition (PBMC [18]): inactive |
|  |  |  | 1830 |  |  |  | Cc1c(CCC(=O)ON2C(=O)CCC2=O)c(=O)oc2cc3occ(C4CCCCC4)c3cc12 |  |
|  |  |  |  |  |  |  | Cc1c(CCC(=O)N(C)CC#N)c(=O)oc2cc3occ(C4CCCCC4)c3cc12 | Activity [19]: 111% |
|  |  |  |  |  |  |  | Cc1c(CC(=O)ON2C(=O)CCC2=O)c(=O)oc2cc3occ(C4CCCCC4)c3cc12 | Activity [19]: 62% |
| inactive | Nd(Insoluble) | Not Active | 351 | inactive | Nd(Insoluble) | Nd(Insoluble) | Cc1c(-c2nsc(=O)o2)c(=O)oc2cc3occ(-c4ccc(Br)cc4)c3cc12 |  |
| inactive | Nd(Insoluble) | Not Active | 226 | inactive | Nd(Insoluble) | Nd(Insoluble) | COc1cccc(-c2coc3cc4oc(=O)c(-c5nsc(=O)o5)c(C)c4cc23)c1 |  |
| inactive | Nd(Insoluble) | Not Active | 200 | inactive | Nd(Insoluble) | Nd(Insoluble) | Cc1c(-c2nsc(=O)o2)c(=O)oc2cc3occ(-c4ccc(F)cc4)c3cc12 |  |
| inactive | Nd(Insoluble) | Not Active | 141 | inactive | Nd(Insoluble) | Nd(Insoluble) | Cc1c(-c2nsc(=O)o2)c(=O)oc2cc3occ(-c4cccs4)c3cc12 | inhibition [16]: Active |
|  |  |  | 13 |  |  |  | Cc1c(-c2nsc(=O)o2)c(=O)oc2cc3occ(-c4ccccc4)c3cc12 | Ratio IC50 (Homo sapiens): 80 |
|  |  |  |  |  |  |  | Cc1c(CC(=O)N(C)CC#N)c(=O)oc2cc3occ(C4CCCCC4)c3cc12 | Activity [19]: 101% |
| inactive | Nd(Insoluble) | Not Active | 365 | inactive | Nd(Insoluble) | Nd(Insoluble) | Cc1cccc(-c2coc3cc4oc(=O)c(-c5nsc(=O)o5)c(C)c4cc23)c1 |  |
